In one experiment the target is Protease (Human immunodeficiency virus 1, UniProt Q9YQ12). The experiment in a line: Inhibition of wild-type HIV1 BH10 protease expressed in Escherichia coli by spectrophotometric assay. A digest of the protocol:
(§1)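 Recombinant PR refolded from inclusion bodies and purified. 8-10 pmol enzyme in 1 mL 0.1 M sodium acetate pH 4.7, 0.3 M NaCl, 4 mM EDTA. Ki obtained by fitting the Williams–Morrison competitive inhibition equation.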

Experiment [1] addresses Human immunodeficiency virus type 1 protease (Human immunodeficiency virus 1, UniProt Q72874, A71V/I54V/I84V/L10I/L24I/L33F/L63P/M46L/V82A). In words: Inhibition of HIV1 recombinant protease L10I/L24I/L33F/M46L/I54V/L63P/A71V/V82A/I84V mutant expressed in Escherichia coli by spectrophotometric assay. A digest of the protocol: as §1
Experiment [2] has as its target Human immunodeficiency virus type 1 protease (Human immunodeficiency virus 1, UniProt Q72874, A71V/E35D/G73S/I15V/I62V/L10I/L63P/L90M/N37S/R41K). In words: Inhibition of HIV1 recombinant protease L10I/I15V/E35D/N37S/R41K/I62V/L63P/A71V/G73S/L90M mutant expressed in Escherichia coli by spectrophotometric assay.
Experiment [3] can be described thus: Ratio of Ki for HIV1 recombinant protease D30N/N88D mutant to Ki for wild-type HIV1 BH10 protease. More on the design: species or system Human immunodeficiency virus 1.
Experiment [4] deals with Human immunodeficiency virus type 1 protease (Human immunodeficiency virus 1, UniProt Q72874, A71V/I84V/M46I/V82T). In words: Inhibition of HIV1 recombinant protease M46I/A71V/V82T/I84V mutant expressed in Escherichia coli by spectrophotometric assay. A digest of the protocol: as §1
Experiment [5] addresses Human immunodeficiency virus type 1 protease (Human immunodeficiency virus 1, UniProt Q72874, D30N/N88D). The experiment in a line: Inhibition of HIV1 recombinant protease D30N/N88D mutant expressed in Escherichia coli by spectrophotometric assay. A digest of the protocol: as §1
A short description of experiment [6]: Ratio of Ki for HIV1 recombinant protease V32I/I47A mutant to Ki for wild-type HIV1 BH10 protease. The arrangement: species or system Human immunodeficiency virus 1.
The target in experiment [7] is Human immunodeficiency virus type 1 protease (Human immunodeficiency virus 1, UniProt Q72874, I47A/V32I). In words: Inhibition of HIV1 recombinant protease V32I/I47A mutant expressed in Escherichia coli by spectrophotometric assay. The procedure, abridged:
as §1

Experiment [8] has as its target Human immunodeficiency virus type 1 protease (Human immunodeficiency virus 1, UniProt Q72874, A71V/I84V/V82T). The experiment in a line: Inhibition of HIV1 recombinant protease A71V/V82T/I84V mutant expressed in Escherichia coli by spectrophotometric assay. The procedure, abridged:
as §1

Experiment [9] concerns the target Human immunodeficiency virus type 1 protease (Human immunodeficiency virus 1, UniProt Q72874, A71V/E35D/F53L/H69K/I54V/I84V/I93L/K20R/L10F/L19I/L33F/L63P/L89M/L90M/M36I/R41K/T74P). In words: Inhibition of HIV1 recombinant protease L10F/L19I/K20R/L33F/E35D/M36I/R41K/F53L/I54V/L63P/H69K/A71V/T74P/I84V/L89M/L90M/I93L mutant expressed in Escherichia coli by spectrophotometric assay. A digest of the protocol:
as §1

A short description of experiment [10]: Ratio of Ki for HIV1 recombinant protease M46I/A71V/V82T/I84V mutant to Ki for wild-type HIV1 BH10 protease. More on the design: species or system Human immunodeficiency virus 1.
A short description of experiment [11]: Ratio of Ki for HIV1 recombinant protease L10I/L24I/L33F/M46L/[…]/L63P/A71V/V82A/I84V mutant to Ki for wild-type HIV1 BH10 protease expressed in Escherichia coli. More on the design: species or system Human immunodeficiency virus 1.
Experiment [12] is described as follows: Ratio of Ki for HIV1 recombinant protease L10F/L19I/K20R/L33F/E35D/M36I/R41K/F53L/I54V/L63P/H69K/A71V/T74P/I84V/L89M/L90M/I93L mutant to Ki for wild-type HIV1 BH10 protease. More on the design: species or system Human immunodeficiency virus 1.
Experiment [13] can be described thus: Ratio of Ki for HIV1 recombinant protease A71V/V82T/I84V mutant to Ki for wild-type HIV1 BH10 protease. More on the design: species or system Human immunodeficiency virus 1.
Experiment [14] in a line: Ratio of Ki for HIV1 recombinant protease L10I/I15V/E35D/N37S/R41K/I62V/L63P/A71V/G73S/L90M mutant to Ki for wild-type HIV1 BH10 protease. The arrangement: species or system Human immunodeficiency virus 1.

`CC(C)CN(C[C@@H](O)[C@H](Cc1ccccc1)NC(=O)O[C@H]1CCOC1)S(=O)(=O)c1ccc(N)cc1`: the Ki at Protease turned out to be […]; in experiment [1], 4100 pM.

For `Cc1c(O)cccc1C(=O)N[C@@H](CSc1ccccc1)[C@H](O)CN1C[C@H]2CCCC[C@H]2C[C@H]1C(=O)NC(C)(C)C`, the Ki at Protease amounted to 70 pM.

On to `COC(=O)N[C@H](C(=O)N[C@@H](Cc1ccccc1)[C@@H](O)CN(Cc1ccc(-c2ccccn2)cc1)NC(=O)[C@@H](NC(=O)OC)C(C)(C)C)C(C)(C)C` [ATAZANAVIR], for which the Ki was 76 pM in experiment [2]; 760 pM in [4]; 55 pM in experiment [5]; 170 pM in experiment [7]; 230 pM in experiment [8]; 54 pM in [9]. Moreover, the Ki is 24 pM on Protease and 1200 pM in [1]. The Ki ratio is 2.3 in [3]; 7.1 in experiment [6]; 32 in experiment [10]; 50 in experiment [11]; 2.3 in experiment [12]; 9.4 in [13]. The Ki ratio in experiment [14] is 3.2.
